ChEMBL document CHEMBL4689842, “EUbOPEN Chemogenomics Library wave 1” (2021)

Tested on: U2OS
Experiment: Multiplex assay against U2OS
Assay type: toxicity, cell-based
Details: human
Summary of the method: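 Hoechst33342, BioTracker Green Microtubule Cytoskeleton Dye, MitoTracker Red and Annexin V Alexa Fluor 680 were added to live cells at seeding, and imaging on a CQ1 microscope at 37°C and 5% CO2 followed compound addition. Gating by CellPathfinder machine learning separated cells into Hoechst high-intensity objects or normal cells, then normal cells into healthy, pyknosed or fragmented nuclei, then pyknosed cells into mitotic or apoptotic. Per cents of healthy-nucleus cells are reported for the tubulin, mitochondrial-mass and membrane-permeability phenotypes.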

[1] = 12 h, 1 µM, compound concentration 1 uM, replicate 1
[2] = 12 h, 1 µM, compound concentration 1 uM, replicate 2
[3] = 12 h, 10 µM, compound concentration 10 uM, replicate 1
[4] = 12 h, 10 µM, compound concentration 10 uM, replicate 2
[5] = 24 h, 1 µM, compound concentration 1 uM, replicate 1
[6] = 24 h, 1 µM, compound concentration 1 uM, replicate 2
[7] = 24 h, 10 µM, compound concentration 10 uM, replicate 1
[8] = 24 h, 10 µM, compound concentration 10 uM, replicate 2
[9] = 48 h, 1 µM, compound concentration 1 uM, replicate 1
[10] = 48 h, 1 µM, compound concentration 1 uM, replicate 2
[11] = 48 h, 10 µM, compound concentration 10 uM, replicate 1
[12] = 48 h, 10 µM, compound concentration 10 uM, replicate 2

In the case of `Cc1cc(C)c(S(=O)(=O)N(Cc2ccc(-c3cccc(S(C)(=O)=O)c3)cc2)Cc2ccc(C(F)(F)F)o2)c(C)c1`, the “Population Apoptotic (%)” value [1] was 50%, the “Population Fragmented Nuclei (%)” value [1] was 9% and the “Population Healthy Nuclei (%)” value [1] was 84%. For the same compound, the “Population Hoechst High Intensity Objects (%)” value [1] was 7%, the “Population Membrane Permeable-Phenotype (%)” value [1] was 4% and the “Population Mitochondria Different-Phenotype (%)” value [1] was 18%. The “Population Mitotic Cells (%)” value [1] was 50%, the “Population Normal (%)” value [1] was 92% and the “Population Pyknosed Nuclei (%)” value [1] was 6%. The “Population Tubulin-Different-Phenotype (%)” value [1] was 12%, the “Total Cell Count” value [1] was 77 and the “Population Apoptotic (%)” value [2] was 66%. For the same compound, the “Population Fragmented Nuclei (%)” value [2] was 15%, the “Population Healthy Nuclei (%)” value [2] was 80% and the “Population Hoechst High Intensity Objects (%)” value [2] was 6%. The “Population Membrane Permeable-Phenotype (%)” value [2] was 3%, the “Population Mitochondria Different-Phenotype (%)” value [2] was 21% and the “Population Mitotic Cells (%)” value [2] was 33%. For the same compound, the “Population Normal (%)” value [2] was 93%, the “Population Pyknosed Nuclei (%)” value [2] was 3% and the “Population Tubulin-Different-Phenotype (%)” value [2] was 27%. For the same compound, the “Total Cell Count” value [2] was 72, the “Population Apoptotic (%)” value [3] was 31% and the “Population Fragmented Nuclei (%)” value [3] was 8%. For the same compound, the “Population Healthy Nuclei (%)” value [3] was 81%, the “Population Hoechst High Intensity Objects (%)” value [3] was 5% and the “Population Membrane Permeable-Phenotype (%)” value [3] was 58%. The “Population Mitochondria Different-Phenotype (%)” value [3] was 27%, the “Population Mitotic Cells (%)” value [3] was 68% and the “Population Normal (%)” value [3] was 94%. For the same compound, the “Population Pyknosed Nuclei (%)” value [3] was 10%, the “Population Tubulin-Different-Phenotype (%)” value [3] was 85% and the “Total Cell Count” value [3] was 104. The “Population Apoptotic (%)” value [4] was 0%, the “Population Fragmented Nuclei (%)” value [4] was 14% and the “Population Healthy Nuclei (%)” value [4] was 77%. For the same compound, the “Population Hoechst High Intensity Objects (%)” value [4] was 22%, the “Population Membrane Permeable-Phenotype (%)” value [4] was 3% and the “Population Mitochondria Different-Phenotype (%)” value [4] was 3%. For the same compound, the “Population Mitotic Cells (%)” value [4] was 100%, the “Population Normal (%)” value [4] was 77% and the “Population Pyknosed Nuclei (%)” value [4] was 8%. The “Population Tubulin-Different-Phenotype (%)” value [4] was 11%, the “Total Cell Count” value [4] was 81 and the “Population Apoptotic (%)” value [5] was 40%. For the same compound, the “Population Fragmented Nuclei (%)” value [5] was 10%, the “Population Healthy Nuclei (%)” value [5] was 82% and the “Population Hoechst High Intensity Objects (%)” value [5] was 3%. The “Population Membrane Permeable-Phenotype (%)” value [5] was 3%, the “Population Mitochondria Different-Phenotype (%)” value [5] was 13% and the “Population Mitotic Cells (%)” value [5] was 60%. For the same compound, the “Population Normal (%)” value [5] was 96%, the “Population Pyknosed Nuclei (%)” value [5] was 7% and the “Population Tubulin-Different-Phenotype (%)” value [5] was 9%. The “Total Cell Count” value [5] was 89, the “Population Apoptotic (%)” value [6] was 0% and the “Population Fragmented Nuclei (%)” value [6] was 14%. The “Population Healthy Nuclei (%)” value [6] was 80%, the “Population Hoechst High Intensity Objects (%)” value [6] was 1% and the “Population Membrane Permeable-Phenotype (%)” value [6] was 5%. For the same compound, the “Population Mitochondria Different-Phenotype (%)” value [6] was 18%, the “Population Mitotic Cells (%)” value [6] was 100% and the “Population Normal (%)” value [6] was 98%. For the same compound, the “Population Pyknosed Nuclei (%)” value [6] was 5%, the “Population Tubulin-Different-Phenotype (%)” value [6] was 32% and the “Total Cell Count” value [6] was 86. For the same compound, the “Population Apoptotic (%)” value [7] was 41%, the “Population Fragmented Nuclei (%)” value [7] was 11% and the “Population Healthy Nuclei (%)” value [7] was 71%. For the same compound, the “Population Hoechst High Intensity Objects (%)” value [7] was 6%, the “Population Membrane Permeable-Phenotype (%)” value [7] was 47% and the “Population Mitochondria Different-Phenotype (%)” value [7] was 32%. The “Population Mitotic Cells (%)” value [7] was 58%, the “Population Normal (%)” value [7] was 93% and the “Population Pyknosed Nuclei (%)” value [7] was 17%. The “Population Tubulin-Different-Phenotype (%)” value [7] was 87%, the “Total Cell Count” value [7] was 133 and the “Population Apoptotic (%)” value [8] was 14%. The “Population Fragmented Nuclei (%)” value [8] was 15%, the “Population Hoechst High Intensity Objects (%)” value [8] was 10% and the “Population Membrane Permeable-Phenotype (%)” value [8] was 5%. For the same compound, the “Population Mitochondria Different-Phenotype (%)” value [8] was 10%, the “Population Mitotic Cells (%)” value [8] was 85% and the “Population Normal (%)” value [8] was 89%. The “Population Pyknosed Nuclei (%)” value [8] was 13%, the “Population Tubulin-Different-Phenotype (%)” value [8] was 15% and the “Total Cell Count” value [8] was 109. For the same compound, the “Population Apoptotic (%)” value [9] was 64%, the “Population Fragmented Nuclei (%)” value [9] was 6% and the “Population Healthy Nuclei (%)” value [9] was 83%. The “Population Hoechst High Intensity Objects (%)” value [9] was 3%, the “Population Membrane Permeable-Phenotype (%)” value [9] was 1% and the “Population Mitochondria Different-Phenotype (%)” value [9] was 7%. For the same compound, the “Population Mitotic Cells (%)” value [9] was 35%, the “Population Normal (%)” value [9] was 96% and the “Population Pyknosed Nuclei (%)” value [9] was 9%. For the same compound, the “Population Tubulin-Different-Phenotype (%)” value [9] was 4%, the “Total Cell Count” value [9] was 116 and the “Population Apoptotic (%)” value [10] was 50%. For the same compound, the “Population Fragmented Nuclei (%)” value [10] was 9%, the “Population Healthy Nuclei (%)” value [10] was 84% and the “Population Hoechst High Intensity Objects (%)” value [10] was 2%. The “Population Membrane Permeable-Phenotype (%)” value [10] was 6%, the “Population Mitochondria Different-Phenotype (%)” value [10] was 25% and the “Population Mitotic Cells (%)” value [10] was 50%. The “Population Normal (%)” value [10] was 97%, the “Population Pyknosed Nuclei (%)” value [10] was 5% and the “Population Tubulin-Different-Phenotype (%)” value [10] was 34%. For the same compound, the “Total Cell Count” value [10] was 123, the “Population Apoptotic (%)” value [11] was 55% and the “Population Fragmented Nuclei (%)” value [11] was 9%. The “Population Healthy Nuclei (%)” value [11] was 72%, the “Population Hoechst High Intensity Objects (%)” value [11] was 3% and the “Population Membrane Permeable-Phenotype (%)” value [11] was 24%. The “Population Mitochondria Different-Phenotype (%)” value [11] was 24%, the “Population Mitotic Cells (%)” value [11] was 45% and the “Population Normal (%)” value [11] was 96%. The “Population Pyknosed Nuclei (%)” value [11] was 18%, the “Population Tubulin-Different-Phenotype (%)” value [11] was 55% and the “Total Cell Count” value [11] was 181. For the same compound, the “Population Apoptotic (%)” value [12] was 25%, the “Population Fragmented Nuclei (%)” value [12] was 7% and the “Population Healthy Nuclei (%)” value [12] was 82%. The “Population Membrane Permeable-Phenotype (%)” value [12] was 6%, the “Population Mitochondria Different-Phenotype (%)” value [12] was 10% and the “Population Mitotic Cells (%)” value [12] was 75%. For the same compound, the “Population Pyknosed Nuclei (%)” value [12] was 10%, the “Population Tubulin-Different-Phenotype (%)” value [12] was 13% and the “Total Cell Count” value [12] was 148.
